# Legend:
# [1] = tested on: wounded skin of neonatal mice; experiment: Detection and distribution of peptide in wounded skin; type: in vivo, mouse; conditions: whole-mount skin, 60 μM, 2 h postwounding, streptavidin (Alexa 594) confocal
# [2] = tested on: 5 mm excisional wounds on adult CD-1 mice; experiment: Full-thickness 5 mm excisional wound closure in adult mice; type: in vivo, mouse
# Procedure, shortened: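 Adult CD-1 mice received 5 mm full-thickness excisional wounds treated with 20% pluronic gel alone (n = 102) or with 60 μM peptide (n = 95). Gel was applied at wounding and again 24 h later. Wounds were imaged under anaesthesia at 1, 4, 7 and 10 days, and area was measured blind to treatment. There were nine independent experiments with 8–16 animals per group. Analysis used t-test with Bonferroni correction.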
# [3] = tested on: 5 mm excisional wounds on adult CD-1 mice; type: in vivo, mouse; conditions: two blinded observers, vs vehicle
# Procedure, shortened: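 Adult CD-1 mice received full-thickness 5 mm excisional wounds, treated immediately and again at 24 h with 20% pluronic gel with or without 60 μM peptide. Wound images were scored 0–5 by two observers blind to treatment. Redness/swelling was scored at 24 h and 4 days, and appearance/scarring (discoloration, smoothness) at 7 and 10 days. Each wound's score was the mean of both observers. Data came from nine experiments.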
# [4] = tested on: healed excisional wounds of adult mice; experiment: Tensile testing to failure of skin strips with healed wounds; type: in vivo, mouse; conditions: 3 months postwounding
# [5] = tested on: neutrophils at adult mouse excisional skin injuries; experiment: Neutrophil counts in H&E sections of adult excisional wounds; type: in vivo; conditions: 24 h and 4 days, three treatment and three control wounds, p < 0.01-0.001
# [6] = tested on: second PDZ domain (PDZ2) of zonula occludens (ZO)-1; conditions: cited from earlier work
# [7] = tested on: Cx43-expressing HeLa cells; conditions: cited from earlier work
# [8] = tested on: Cx43; experiment: Quantitative immunolabeling of Cx43 and ZO-1 in wound epidermis; type: in vivo; conditions: adult mouse wound epidermis, 24 h
# Procedure, shortened: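 Paired peptide-treated and control wounds were taken from the same five adult mice. Peptide was given at 60 μM in 20% pluronic gel. Sections taken 24 h after injury were labelled with Cx43 and ZO-1 antibodies plus DAPI and imaged by laser scanning confocal microscopy. Epidermal Cx43 particle size, numerical density and total immunolabelled area were quantified.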
# [9] = tested on: neutrophils at 2 mm excisional wounds on neonatal mice; experiment: Whole-mount myeloperoxidase neutrophil density assay in neonatal wounds; type: in vivo, mouse; conditions: 48 h postwounding
# Procedure, shortened: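 Two-day-old pups were sedated by hypothermia and given bilateral 2 mm punch wounds at least 1 cm apart; one wound per mouse received 60 μM peptide and the other vehicle. For the 48 h harvest, treatment was repeated at 24 h. Myeloperoxidase-positive cells were grid-counted blind. Analysis used Wilcoxon matched-pairs test.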
# [10] = adult mice, 5 mm excisional wound, 10-day time course, vs controls
sequence,measurement,setting,value
RQPKIWFPNRRKPWKKRPRPDDLEI [ACT1],spread of peptide in tissue after application to wound,[1],could be observed in tissues surrounding the wound edges
same,healed appearance (qualitative),[2]; [10],less discolored appearance
same,swelling / inflammation of wound (qualitative),[2]; [10],less swollen and inflamed
same,experiments with significantly accelerated closure rate,"[2]; nine independent experiments, 8-16 animals per group",eight of the nine experiments
same,scarring/overall appearance score (0-5),[3]; 7 and 10 days postwounding,significantly improved
same,wound redness score (0-5),[3]; 24 h and 4 days postwounding,significantly decreased
same,overall appearance of healed wounds,[4],improvement in overall appearance of the healed wounds is maintained
same,neutrophil density,[5],significant decreases
same,effect on Cx43-ZO-1 interaction,[6],competitively inhibiting the interaction of endogenous Cx43 molecules with ZO-1
same,Cx43 distribution and levels,[7]; Cx43-expressing HeLa cells,redistribution of Cx43 from a detergent-soluble to an insoluble fraction without causing changes in overall levels of the protein
same,GJ aggregate size and number,[7]; Cx43-expressing HeLa cells,increase in the size and decrease in the number of GJ aggregates
same,subcellular targeting of peptide,[7]; HeLa cells,Cytoplasmic targeting
same,apically localized ZO-1 staining proximal to wound edge,[8],reduction appeared to be more pronounced
same,average size of Cx43 particles (GJs),[8]; paired wounds on five mice,significant (p < 0.05) overall increase
same,numerical density of Cx43 particles,[8]; paired wounds on five mice,significantly (p < 0.05) reduced
same,localisation of neutrophils at wound,[9],frequently sequestered in blood vessels

# Reference: PMC2720252 (Regenerative medicine, 2009)
